Test results reported in ChEMBL document CHEMBL3120098, “Structure-activity relationship (SAR) optimization of 6-(indol-2-yl)pyridine-3-sulfonamides: identification of potent, selective, and orally bioavailable small molecules targeting hepatitis C (HCV) NS4B” (J Med Chem, 2014).

How the values were obtained:
[1] = Terminal half life in cynomolgus monkey at 2.5 mg/kg, iv; format: ADME, organism-based, Macaca fascicularis; parameters: dose 2.5 mg/kg, route intravenous; details: in vivo, read-out: beta t1/2 (converted)
[2] = Terminal half life in beagle dog at 2.5 mg/kg, iv; format: ADME, organism-based, Canis lupus familiaris; parameters: dose 2.5 mg/kg, route intravenous; details: in vivo, read-out: beta t1/2 (converted)
[3] = tested on: Rattus norvegicus; experiment: Drug metabolism in bile duct cannulated rat assessed as 6-(3-cyano-1-cyclobutyl-6-(difluoromethoxy)-5-fluoro-1H-indol-2-yl)pyridine-3-sulfonamide formation in plasma at 5 mg/kg; format: ADME, organism-based; parameters: dose 5 mg/kg; details: in vivo
[4] = tested on: Hepatitis C virus; experiment: Antiviral activity against HCV1b Con1 infected in human HuH7 cells assessed as inhibition of viral RNA replication by RT-PCR analysis; format: functional, organism-based, Hepacivirus hominis; details: isolate Con1, Huh-7
[5] = AUC (0 to infinity) in cynomolgus monkey at 5 mg/kg, po; format: ADME, organism-based, Macaca fascicularis; parameters: time infinity, dose 5 mg/kg, route oral; details: plasma
[6] = Oral bioavailability in cynomolgus monkey at 5 mg/kg; format: ADME, organism-based, Macaca fascicularis; details: in vivo
[7] = tested on: Canis familiaris; experiment: (§1) Oral bioavailability in beagle dog at 5 mg/kg; format: ADME, organism-based, Canis lupus familiaris; details: in vivo
[8] = tested on: Canis familiaris; experiment: (§2) AUC (0 to infinity) in beagle dog at 5 mg/kg, po; format: ADME, organism-based, Canis lupus familiaris, Plasma; parameters: dose 5 mg/kg, route oral, time infinity; details: in vivo
[9] = AUC (0 to 6 hrs) in Sprague-Dawley rat at 10 mg/kg, po; format: ADME, organism-based; parameters: time < 6 hr, dose 10 mg/kg, route oral; details: plasma
[10] = Ratio of drug level in liver to plasma in Sprague-Dawley rat at 10 mg/kg, po after 6 hrs; format: ADME, organism-based; parameters: dose 10 mg/kg, route oral
Summary of the method: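 Male Sprague-Dawley rats, 10 mg/kg PO suspension in 0.4% hydroxypropyl methylcellulose; liver and plasma drug levels measured at 6 h, expressed as liver/plasma ratio.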

[11] = Ratio of EC50 for HCV1b Con1 to plasma concentration in Sprague-Dawley rat at 10 mg/kg, po after 6 hrs
[12] = AUC (0 to infinity) in Sprague-Dawley rat at 10 mg/kg, po; format: ADME, organism-based; parameters: time infinity, dose 10 mg/kg, route oral; details: plasma
[13] = Clearance in Sprague-Dawley rat at 6 mg/kg, iv; format: ADME, organism-based; parameters: dose 6 mg/kg, route intravenous; details: in vivo
[14] = Oral bioavailability in Sprague-Dawley rat at 10 mg/kg; format: ADME, organism-based; details: in vivo
[15] = Toxicity in human HuH7 cells assessed as effect on GAPDH mRNA level; format: cell-based, Huh-7
Summary of the method: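 Run in parallel with replicon assay in Con1 replicon Huh-7 cells (0.5% DMSO, 37 °C); endogenous GAPDH mRNA quantified by TaqMan RT-PCR; highest concentration tested 10000 nM.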

[16] = Terminal half life in Sprague-Dawley rat at 6 mg/kg, iv; format: ADME, organism-based; parameters: dose 6 mg/kg, route intravenous; details: in vivo, read-out: beta t1/2 (converted)
[17] = Clearance in cynomolgus monkey at 2.5 mg/kg, iv; format: ADME, organism-based, Macaca fascicularis; parameters: dose 2.5 mg/kg, route intravenous; details: in vivo
[18] = tested on: Pregnane X receptor (Homo sapiens); experiment: Activation of PXR (unknown origin) at 10 uM by reporter gene assay
[19] = molecular target: T1, Cytochrome P450 3A4 (Homo sapiens, UniProt P08684); experiment: Induction of CYP3A4 activity in human hepatocytes at 3 uM relative to rifampicin; format: ADME, cell-based, Hepatocyte
Summary of the method: (§3)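 Cryopreserved cultured human hepatocytes incubated 3 days with compound at several concentrations; CYP3A4 enzyme activity and mRNA expression measured, expressed as percent induction relative to rifampicin.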

[20] = tested on: Hepatocyte; experiment: Induction of CYP3A4 mRNA expression in human hepatocytes at 10 uM relative to rifampicin; format: ADME, cell-based; summary of the method: as §3
[21] = tested on: Hepatitis C virus; experiment: Antiviral activity against HCV2a JFH-1 infected in human HuH7 cells assessed as inhibition of viral replication; format: functional, organism-based, Hepacivirus hominis; details: JFH-1, Huh-7
[22] = molecular target: Cytochrome P450 2D6 (Homo sapiens, UniProt P10635); experiment: Inhibition of CYP2D6 in human liver microsomes; format: ADME
[23] = molecular target: Cytochrome P450 2C9 (Homo sapiens, UniProt P11712); experiment: Inhibition of CYP2C9 in human liver microsomes; format: ADME
[24] = tested on: Hepatocyte; experiment: Induction of CYP3A4 mRNA expression in human hepatocytes at 3 uM relative to rifampicin; format: ADME, cell-based; summary of the method: as §3
[25] = molecular target: T1, Cytochrome P450 3A4; experiment: Induction of CYP3A4 activity in human hepatocytes at 10 uM relative to rifampicin; format: ADME, cell-based, Hepatocyte; summary of the method: as §3
[26] = molecular target: T1, Cytochrome P450 3A4; experiment: Inhibition of CYP3A4 in human liver microsomes; format: ADME
[27] = organism: Rattus norvegicus; experiment: Drug metabolism in bile duct cannulated rat assessed as 6-(3-cyano-6-ethyl-5-fluoro-1-(pyrimidin-2-yl)-1H-indol-2-yl)pyridine-3-sulfonamide level in plasma; format: ADME, organism-based
[28] = tested on: Rhesus monkey; experiment: Drug metabolism in bile duct cannulated monkey assessed as GSH adduct formation; format: ADME, organism-based, Macaca mulatta; details: in vivo
[29] = tested on: Rattus norvegicus; experiment: Toxicity in rat up to 2000 mg/kg/day; format: organism-based; details: in vivo
Summary of the method: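 Non-GLP 14-day rat safety study with daily dosing up to 2000 mg/kg/day.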

[30] = organism: Canis familiaris; experiment: Drug metabolism in bile duct cannulated dog assessed as GSH adduct formation; format: ADME, organism-based, Canis lupus familiaris; details: in vivo
[31] = organism: Rattus norvegicus; experiment: Drug metabolism in bile duct cannulated rat assessed as 6-(3-cyano-5-fluoro-6-(1-hydroxyethyl)-1-(pyrimidin-2-yl)-1H-indol-2-yl)-N-((S)-1,1,1-trifluoropropan-2-yl)pyridine-3-sulfonamide level in plasma; format: ADME, organism-based
[32] = molecular target: T1, Cytochrome P450 3A4; experiment: Induction of CYP3A4 activity in human hepatocytes at 5 uM relative to rifampicin; format: ADME, cell-based, Hepatocyte; summary of the method: as §3
[33] = as §1; format: ADME, organism-based, Canis lupus familiaris; details: beagle, in vivo
[34] = Ratio of EC50 for HCV1b Con1 to plasma concentration in beagle dog at 5 mg/kg, po after 8 hrs
[35] = as §2; format: ADME, organism-based, Canis lupus familiaris, Plasma; parameters: dose 5 mg/kg, route oral, time infinity; details: beagle, plasma
[36] = Volume of distribution at steady state in cynomolgus monkey at 2.5 mg/kg, iv and 5 mg/kg, po; format: ADME, organism-based, Macaca fascicularis; details: in vivo, read-out: Vdss
[37] = Cmax in cynomolgus monkey at 5 mg/kg, po; format: ADME, organism-based, Macaca fascicularis; parameters: dose 5 mg/kg, route oral; details: in vivo
[38] = tested on: Hepatocyte; experiment: Induction of CYP3A4 mRNA expression in human hepatocytes at 5 uM relative to rifampicin; format: ADME, cell-based; summary of the method: as §3
[39] = organism: Rattus norvegicus; experiment: Drug metabolism in bile duct cannulated rat assessed as 6-(3-cyano-5-fluoro-6-(1-hydroxyethyl)-1-(pyrimidin-2-yl)-1H-indol-2-yl)pyridine-3-sulfonamide level in plasma; format: ADME, organism-based
[40] = Volume of distribution at steady state in Sprague-Dawley rat at 6 mg/kg, iv and 10 mg/kg, po; format: ADME, organism-based; details: in vivo, read-out: Vdss
[41] = Clearance in beagle dog at 2.5 mg/kg, iv; format: ADME, organism-based, Canis lupus familiaris; parameters: dose 2.5 mg/kg, route intravenous; details: in vivo
[42] = Ratio of EC50 for HCV1b Con1 to plasma concentration in Sprague-Dawley rat at 10 mg/kg, po after 8 hrs
[43] = Ratio of EC50 for HCV1b Con1 to plasma concentration in cynomolgus monkey at 5 mg/kg, po after 8 hrs
[44] = Cmax in Sprague-Dawley rat at 10 mg/kg, po; format: ADME, organism-based; parameters: dose 10 mg/kg, route oral; details: in vivo
[45] = Volume of distribution at steady state in beagle dog at 2.5 mg/kg, iv and 5 mg/kg, po; format: ADME, organism-based, Canis lupus familiaris; details: in vivo, read-out: Vdss
[46] = Cmax in beagle dog at 5 mg/kg, po; format: ADME, organism-based, Canis lupus familiaris; parameters: dose 5 mg/kg, route oral; details: in vivo
[47] = tested on: Hepatitis C virus; experiment: Antiviral activity against HCV1a H77S assessed as inhibition of viral replication; format: functional, organism-based, Hepacivirus hominis; details: genotype 1a H77S

Sequence of Cytochrome P450 2C9 (P11712 whole entry): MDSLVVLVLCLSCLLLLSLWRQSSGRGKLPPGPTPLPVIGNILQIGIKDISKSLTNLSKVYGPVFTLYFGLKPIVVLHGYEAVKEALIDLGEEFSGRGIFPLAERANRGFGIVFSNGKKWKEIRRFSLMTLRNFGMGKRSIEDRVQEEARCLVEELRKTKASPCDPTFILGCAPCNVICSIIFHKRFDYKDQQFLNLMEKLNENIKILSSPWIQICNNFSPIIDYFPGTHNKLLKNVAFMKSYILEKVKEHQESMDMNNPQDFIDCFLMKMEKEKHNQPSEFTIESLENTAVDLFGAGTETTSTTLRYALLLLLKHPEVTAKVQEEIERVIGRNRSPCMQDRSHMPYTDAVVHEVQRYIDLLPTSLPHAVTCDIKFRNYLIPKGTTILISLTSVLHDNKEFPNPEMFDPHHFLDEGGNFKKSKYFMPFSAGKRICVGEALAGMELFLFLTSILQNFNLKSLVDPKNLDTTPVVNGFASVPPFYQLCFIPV
Sequence of Cytochrome P450 2D6 (P10635 whole entry): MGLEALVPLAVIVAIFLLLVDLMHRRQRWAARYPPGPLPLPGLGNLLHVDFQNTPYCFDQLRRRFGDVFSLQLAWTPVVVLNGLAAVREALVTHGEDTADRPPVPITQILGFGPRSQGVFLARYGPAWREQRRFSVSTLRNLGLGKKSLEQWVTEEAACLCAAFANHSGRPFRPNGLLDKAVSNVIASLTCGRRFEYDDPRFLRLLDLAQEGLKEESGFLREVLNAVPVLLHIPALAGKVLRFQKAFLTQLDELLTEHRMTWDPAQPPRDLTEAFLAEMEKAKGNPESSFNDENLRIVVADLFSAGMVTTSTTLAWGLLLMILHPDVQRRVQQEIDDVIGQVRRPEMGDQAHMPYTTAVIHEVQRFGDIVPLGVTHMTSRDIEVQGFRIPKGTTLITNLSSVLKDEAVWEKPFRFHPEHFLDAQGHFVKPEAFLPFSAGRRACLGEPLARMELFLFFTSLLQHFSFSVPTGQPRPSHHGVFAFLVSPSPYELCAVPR
T1 sequence (P08684 whole entry): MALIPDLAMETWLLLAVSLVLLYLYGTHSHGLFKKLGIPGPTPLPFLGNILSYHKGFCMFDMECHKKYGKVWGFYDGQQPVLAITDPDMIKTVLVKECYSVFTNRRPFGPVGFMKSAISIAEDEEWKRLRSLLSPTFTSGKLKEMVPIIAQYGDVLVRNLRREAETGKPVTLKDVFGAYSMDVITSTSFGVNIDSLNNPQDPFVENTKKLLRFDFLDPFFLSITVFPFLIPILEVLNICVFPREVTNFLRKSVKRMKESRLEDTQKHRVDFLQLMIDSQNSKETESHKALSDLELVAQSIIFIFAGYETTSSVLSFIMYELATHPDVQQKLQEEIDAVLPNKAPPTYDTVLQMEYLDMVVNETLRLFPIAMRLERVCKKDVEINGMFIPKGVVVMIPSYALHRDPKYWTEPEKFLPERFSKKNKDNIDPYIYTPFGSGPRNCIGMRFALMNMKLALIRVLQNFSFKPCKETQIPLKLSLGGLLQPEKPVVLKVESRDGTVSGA

C[C@H](NS(=O)(=O)c1ccc(-c2c(C#N)c3cc(F)c(OC(F)F)cc3n2C2CCC2)nc1)C(F)(F)F
half-life [1]: 22 h
half-life [2]: 149 h
Drug metabolism [3]: Active
EC50 [4]: 0.007 µM
AUC(0-inf) [5]: 24.8 µM·h
bioavailability [6]: 35%
F [7]: 91%
AUC [8]: 24.79 µM·h
AUC(0-t) at 6 h [9]: 13.4 µM·h
Kp at 6 h [10]: 11.4
Ratio [11]: 277
AUC(0-inf) [12]: 24.8 µM·h
clearance [13]: 3 mL/min/kg
bioavailability [14]: 49%
IC50 [15]: 9.1 µM
half-life [16]: 11 h
clearance [17]: 2.2 mL/min/kg

CCc1cc2c(cc1F)c(C#N)c(-c1ccc(S(=O)(=O)N[C@@H](C)C(F)(F)F)cn1)n2C1CCC1
EC50 [4]: 0.004 µM
AUC(0-t) at 6 h [9]: 0.3 µM·h
Kp at 6 h [10]: 30.6
Ratio [11]: 18
IC50 [15]: > 10 µM

Cc1cc2c(cc1F)c(C#N)c(-c1ccc(S(=O)(=O)N[C@@H](C)C(F)(F)F)cn1)n2-c1ncccn1
Activity [18]: 36%
EC50 [4]: 0.006 µM
Activity [19]: 7%
Activity [20]: 41.5%
EC50 [21]: 2.2 µM
IC50 [22]: > 10 µM
IC50 [23]: > 10 µM
AUC(0-t) at 6 h [9]: 8.91 µM·h
Activity [24]: 39.8%
Activity [25]: 3%
Ratio [11]: 213
IC50 [26]: > 10 µM
IC50 [15]: > 10 µM

CCc1cc2c(cc1F)c(C#N)c(-c1ccc(S(=O)(=O)N[C@@H](C)C(F)(F)F)cn1)n2-c1ncc(F)cn1
Activity [18]: 71%
EC50 [4]: 0.003 µM
IC50 [22]: > 10 µM
IC50 [23]: > 10 µM
AUC(0-t) at 6 h [9]: 8.69 µM·h
Ratio [11]: 136
IC50 [26]: > 10 µM
IC50 [15]: > 10 µM

CCc1cc2c(cc1F)c(C#N)c(-c1ccc(S(=O)(=O)N[C@@H](C)C(F)(F)F)cn1)n2-c1ncccn1
Drug metabolism [27]: Active
Drug metabolism [28]: Not Active
half-life [1]: 8 h
Activity [29]: Non-toxic
half-life [2]: 8.9 h
Activity [18]: 37%
Drug metabolism [30]: Not Active
Drug metabolism [31]: Active
EC50 [4]: 0.002 µM
Activity [32]: 9%
AUC(0-inf) [5]: 3.1 µM·h
bioavailability [6]: 18%
Activity [19]: 6%
bioavailability [33]: 78%
Ratio [34]: 460
AUC(0-inf) [35]: 29 µM·h
IC50 [22]: > 10 µM
Vd [36]: 3.8 L/kg
IC50 [23]: > 10 µM
Cmax [37]: 540 nM
Activity [38]: 15.4%
AUC(0-t) at 6 h [9]: 8.16 µM·h
Activity [24]: 9.8%
Drug metabolism [39]: Active
Vd [40]: 3.9 L/kg
Kp at 6 h [10]: 25
clearance [41]: 4.6 mL/min/kg
Ratio [42]: 325
Ratio [11]: 342
AUC(0-inf) [12]: 20 µM·h
Ratio [43]: 50
Cmax [44]: 2400 nM
Vd [45]: 2.1 L/kg
clearance [13]: 10.1 mL/min/kg
Cmax [46]: 4000 nM
IC50 [26]: > 10 µM
bioavailability [14]: 62%
IC50 [15]: > 10 µM
half-life [16]: 7.5 h
EC50 [47]: 0.007 µM
clearance [17]: 11 mL/min/kg

Cc1cc2c(cc1F)c(C#N)c(-c1ccc(S(=O)(=O)N[C@@H](C)C(F)(F)F)cn1)n2C1CCC1
EC50 [4]: 0.007 µM
AUC(0-t) at 6 h [9]: 1.1 µM·h
Kp at 6 h [10]: 29.1
Ratio [11]: 24
IC50 [15]: > 10 µM
